According to ChEMBL document CHEMBL2417357, “Synthesis and antiprotozoal activities of benzyl phenyl ether diamidine derivatives” (Eur J Med Chem, 2013):
Activity calls are given as the source filed them. The calls are words filed in the database; no cut-off is given here.

How the values were obtained:
[1] = tested on: Trypanosoma brucei rhodesiense; assay: Antitrypanosomal activity against Trypanosoma brucei rhodesiense STIB900 infected in NMRI mouse assessed as cured animal at 20 mg/kg, ip administered for 4 days; assay type: functional, organism-based; set-up: dose 20 mg/kg
How it was run: (§1)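 Acute model in female NMRI mice infected with T. b. rhodesiense STIB900. Single daily doses given for four days, intraperitoneally or orally. Mice surviving 60 days post-infection without parasitaemia relapse counted as cured; result reported as cured/infected out of 4 mice per group, with mean survival in days.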

[2] = tested on: Trypanosoma brucei rhodesiense; assay: Antitrypanosomal activity against Trypanosoma brucei rhodesiense STIB900 infected in NMRI mouse assessed as mean survival days at 20 mg/kg, ip administered for 4 days; assay type: functional; details: route intraperitoneal
How it was run: (§2)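 Female NMRI mice, acute infection model with T. b. rhodesiense STIB900. Compound given as a single daily dose for four days, intraperitoneally or orally. Cure means survival to 60 days post-infection without parasitaemia relapse. Mean survival recorded in days.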

[3] = tested on: Trypanosoma brucei rhodesiense; assay: Antitrypanosomal activity against Trypanosoma brucei rhodesiense STIB900 after 72 hrs by Alamar blue assay; assay type: functional, organism-based; details: STIB900, 72 h
[4] = tested on: Plasmodium falciparum; assay: Antiplasmodial activity against chloroquine-resistant Plasmodium falciparum K1; assay type: functional, organism-based
How it was run: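 Chloroquine-resistant K1 strain tested in vitro. IC50 is the average of duplicate determinations.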

[5] = Selectivity index, ratio of IC50 for rat L6 cells to IC50 for Trypanosoma brucei rhodesiense STIB900; assay type: toxicity, cell-based; details: read-out: Ratio IC50
How it was run: (§3)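 SI = IC50 in rat L6 myoblasts / IC50 against the parasite (T. b. rhodesiense STIB900 or P. falciparum K1). Each IC50 is the average of duplicate determinations.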

[6] = tested on: L6; assay: Cytotoxicity against rat L6 cells after 72 hrs by Alamar blue assay; assay type: cell-based; details: L6, 72 h
How it was run: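 Rat L6 myoblast cells; cytotoxic IC50 taken as the average of duplicate determinations.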

[7] = Selectivity index, ratio of IC50 for rat L6 cells to IC50 for chloroquine-resistant Plasmodium falciparum K1; assay type: toxicity, cell-based; details: read-out: Ratio IC50; how it was run: as §3
[8] = tested on: Leishmania donovani; assay: Antileishmanial activity against amastigotes of Leishmania donovani MHOM/SD/62/IS-CL2D; assay type: functional, organism-based
How it was run: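 Axenic amastigotes of L. donovani MHOM/SD/62/IS-CL2D; IC50 taken as the average of at least two determinations.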

[9] = tested on: Trypanosoma brucei rhodesiense; assay: Antitrypanosomal activity against Trypanosoma brucei rhodesiense STIB900 infected in NMRI mouse assessed as mean survival days at 25 mg/kg, po administered for 4 days; assay type: functional; how it was run: as §2
[10] = Selectivity index, ratio of IC50 for rat L6 cells to IC50 for amastigotes of Leishmania donovani; assay type: toxicity, cell-based; details: read-out: Ratio IC50
How it was run: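 SI = IC50 in rat L6 myoblasts / IC50 against L. donovani MHOM/SD/62/IS-CL2D axenic amastigotes. The amastigote IC50 is the average of at least two determinations; the L6 IC50 is the average of duplicates.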

[11] = tested on: Trypanosoma brucei rhodesiense; assay: Antitrypanosomal activity against Trypanosoma brucei rhodesiense STIB900 infected in NMRI mouse assessed as mean survival days at 100 mg/kg, po administered for 4 days; assay type: functional; how it was run: as §2
[12] = tested on: Trypanosoma brucei rhodesiense; assay: Antitrypanosomal activity against Trypanosoma brucei rhodesiense STIB900 infected in NMRI mouse assessed as cured animal at 100 mg/kg, po administered for 4 days; assay type: functional, organism-based; set-up: dose 100 mg/kg; how it was run: as §1
[13] = tested on: Trypanosoma brucei rhodesiense; assay: Antitrypanosomal activity against Trypanosoma brucei rhodesiense STIB900 infected in NMRI mouse assessed as cured animal at 25 mg/kg, po administered for 4 days; assay type: functional, organism-based; set-up: dose 25 mg/kg; how it was run: as §1
[14] = tested on: Trypanosoma brucei rhodesiense; assay: Antitrypanosomal activity against Trypanosoma brucei rhodesiense STIB900 infected in NMRI mouse assessed as cured animal at 2 mg/kg, ip administered for 4 days; assay type: functional, organism-based; set-up: dose 2 mg/kg; how it was run: as §2
[15] = tested on: Trypanosoma brucei rhodesiense; assay: Antitrypanosomal activity against Trypanosoma brucei rhodesiense STIB900 infected in NMRI mouse assessed as mean survival days at 2 mg/kg, ip administered for 4 days; assay type: functional; details: route intraperitoneal; how it was run: as §2

SMILES	Activity [1]	MSD [2] [days]	IC50 [3] [µM]	IC50 [4] [µM]	selectivity ratio [5]	IC50 [6] [µM]	selectivity ratio [7]	IC50 [8] [µM]	MSD [9] [days]	selectivity ratio [10]	MSD [11] [days]	Activity [12]	Activity [13]	Activity [14]	MSD [15] [days]
N=C(N)c1cccc(COc2cccc(C(=N)N)c2)c1	inactive	19.8	0.097	0.121	248	24	198								
N=C(N)c1ccc(OCc2cccc(C(=N)N)c2)cc1	inactive	25.25	0.024	0.035	250	5.93	168								
Cl.Cl.N/C(=N\O)c1ccc(COc2ccc(/C(N)=N/O)cc2)cc1			> 238	9.49	< 1	8.28	< 1	> 100	>31.7	< 1	>46.25				
Cl.Cl.N/C(=N\O)c1cccc(COc2c(Br)cc(/C(N)=N/O)cc2Br)c1			6.89	7.56	4	26.8	4	61.1	20.75	< 1	>60	Active	inactive		
Nc1nc(N)nc(Nc2ccc([As]3SCC(CO)S3)cc2)n1 (configuration not stated) [MELARSOPROL]					1220									Active	>60
